# Measured values as given in PubChem BioAssay AID617 (SRMLSC, 2007).
# Test system: E. coli BW25113 ΔtolC growth inhibition, OD615
# Assay: growth inhibitors of E. coli tolC mutant, dose response, strain BW25113 ΔtolC::kan (AID 617);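 also: growth read after 20 h at 37 °C with compound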
# Procedure, shortened: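 Test system: E. coli BW25113 ΔtolC::kan bacteria | Amount: 1:1000 diluted subculture inoculum | Medium: LB plus kanamycin | Timing: 20 h exposure at 37 °C | Signal: Absorbance at 615 nm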
row,Structure (SMILES),IC50 [µM]
1,O=C(Nc1nnc(-c2ccccc2Cl)o1)c1ccc(S(=O)(=O)N2CCCCCC2)cc1,0.16
2,O=C(NCc1ccco1)c1ccc(S(=O)(=O)N2CCCc3ccccc32)cc1,30.2
3,COc1ccc(Cn2nnnc2C(C(C)C)N2CCc3ccccc32)cc1 (stereo not given),12.7
4,Cc1cccc(S(=O)(=O)Nc2nc3ccccc3nc2NCc2ccco2)c1,6.92
5,O=C(CNCCC1=CCCCC1)Nc1ccccc1N1CCCCC1,11.2
6,CC1(C)CC2CC(C)(CN2C(=O)c2cc(-c3ccccc3O)on2)C1 (stereo not given),3.42
7,CC1CCc2cc(F)ccc2N1C(=O)c1cc2nc(-c3ccco3)cc(C(F)(F)F)n2n1 (stereo not given),11.2
8,CCOc1cc(-c2c(C#N)c(=O)[nH]c3c2c(C)nn3-c2ccc(F)cc2)ccc1O,2.48
9,O=C(COc1ccc2ccccc2c1Br)N1CCN(c2ccccn2)CC1,10.5
10,O=C(CSc1nnc2scc(-c3ccccc3)n12)Nc1nsc(-c2ccccc2)n1,13.1
11,CCc1cccc(NC(=O)c2ccc(NS(=O)(=O)c3c(C)noc3C)cc2)c1,7.16
12,COCc1cc(C)nc2sc3c(=O)oc(C)nc3c12,96.2
13,CCOC(=O)N1CCC(c2cc(=O)n3[nH]c(C)c(-c4ccc(F)cc4)c3n2)CC1,1.68
14,CCOC(=O)Cc1csc(NC(=O)c2csc3c2CCCC3)n1,16.4
15,COc1ccc(C2CC(c3ccccc3)n3nc(NC(=O)c4cccs4)nc3N2)cc1 (stereo not given),8.18
16,CCn1c(C(=O)N2CCC(Cc3ccccc3)CC2)cc2sccc21,10.2
17,COc1ccc(C2(O)CC3CCC(C2)N3c2nc(C)cc(C)c2C#N)cc1 (stereo not given),24.6
18,c1coc(CN(Cc2cccs2)Cc2nnnn2C2CCCCC2)c1,19.6
19,Cc1ccc(NC(=O)CN(C)S(=O)(=O)c2cccc3nsnc23)cc1Cl,17.8
20,Cc1cc(S(=O)(=O)N2CCN(c3ccccc3C)CC2)ccc1F,14.6
21,Cc1cccn2c(=O)c3c(nc12)N1CCC(Cc2ccccc2)CC1C1(C3)C(=O)N(C)C(=O)N(C)C1=O (stereo not given),17.7
22,Cc1[nH]n2c(=O)c3c(nc2c1-c1ccc(Cl)cc1)CCC3,4.09
23,CCCOc1ccc2c3c(c(=O)oc2c1OCCC)CCC3,14.5

row,Structure (SMILES),IC50 [µM]
1,CC1(C)CC(=O)C=C(NCCN2CCN(C(=O)Nc3ccc(Cl)c(Cl)c3)CC2)C1,20.3
2,CCCc1cc(C(=O)Nc2cccc(Cl)c2)no1,14.6
3,Cc1ccc(S(=O)(=O)N(Cc2ccc(F)cc2)Cc2ccco2)cc1,7.01
4,Cc1cc(C)c(C#N)c(N2CCN(CCOc3ccc(Cl)cc3)CC2)n1,10.4
5,Cc1csc(NC(=O)c2cccc(Cn3nc(C)c(Br)c3C)c2)n1,10.3
6,CC(C)C1O/C(=N/C(=O)Nc2ccc(Cl)c(Cl)c2)NC1=O (stereo not given),2.07
7,CN(Cc1ccccc1)Cc1nc2c(c(=O)n(C)c(=O)n2C)n1CCCc1ccccc1,14.9
8,CCn1c(C(=O)N2CCC(C(=O)NCCCSC3CCCCC3)CC2)cc2sccc21,6.22
9,CCC(=NCc1ccc2c(c1)OCO2)c1c(O)n(C2CCCCC2)c(=O)[nH]c1=O,12
10,CCc1nc(N2CCCCC2C)c2oc3ccccc3c2n1 (stereo not given),13.6
11,Clc1ccc(COC(Cn2ccnc2)c2ccc(Cl)cc2Cl)cc1 (stereo not given),2.27
12,COc1ccc(NS(=O)(=O)c2ccc3c(c2)Cc2ccccc2-3)cn1,10.7
13,COc1ccccc1-c1cc(C(=O)NC(C)c2ccccc2)no1 (stereo not given),37.7
14,O=C(COC(=O)c1ccc(Oc2ccccc2)cc1)Nc1nnc(-c2ccccc2)o1,0.96
15,CN(c1cccc(NC(=O)Nc2cccc(Cl)c2)c1)S(C)(=O)=O,12.7
16,CC(=O)c1sc(NC(=O)C2(F)C(F)(F)C(F)(F)C(F)(F)C(F)(F)C2(F)F)nc1C,0.92
17,Cc1nn(-c2nc3ccccc3n2Cc2ccccc2)c2c1C(=O)CC(C)(C)C2,8.51
18,COc1ccccc1N1CCN(C(=O)c2cc(-c3cccc(Cl)c3)on2)CC1,12.9
19,Cc1cccc(OCCCCc2c(C)n[nH]c2C)c1C,1.56
20,O=c1c2ccccc2nc(SCc2cn3ccsc3n2)n1-c1ccccc1F,23.3
21,O=C1c2[nH]nc(-c3ccccc3O)c2C(c2cccc(Cl)c2)N1CC1CCCO1 (stereo not given),4.35
22,O=S(=O)(NCCSc1ccc(Cl)cc1)c1ccc2c(c1)OCCO2,8.89
23,N#C/C(=C\c1ccc[nH]1)Sc1nc2ccccc2s1,4.28

row,Structure (SMILES),IC50 [µM]
1,CCN1/C(=C(\O)c2ccccc2)C(=O)c2ccccc2S1(=O)=O,4.56
2,O=C(c1cccc(COc2ccc(Cl)cc2Cl)c1)N1CCN(c2ccccn2)CC1,3.82
3,COc1cc2ccccc2cc1C(=O)Nc1ccc(S(=O)(=O)Nc2cc(C)on2)cc1,10.7
4,CCOC(=O)c1[nH]c2ccc(F)cc2c1NC(=O)CN1CCN(C/C=C/c2ccccc2)CC1,14.8
5,CC1=CC(C)(C)N(C(=O)CSc2nnc(-c3ccccc3)o2)c2ccc(C)cc21,16.3
6,CCNc1nc(NC(C)C)nc(N(C#N)CCOc2ccc(Cl)cc2Cl)n1,6.64
7,COc1cc(NS(=O)(=O)c2ccc(Br)cc2)c(OC)cc1NC(=O)c1ccco1,25.3
8,CCn1c(SCC(=O)Nc2nc(-c3ccccc3)cs2)nnc1-c1ccccc1O,6.69
9,CCC(=Nc1ccc(OC)cc1OC)c1c(O)n(C2CCCCC2)c(=O)[nH]c1=O,4.85
10,Cc1nn(-c2ccccc2)c(Cl)c1C1C(C#N)=C(N)Oc2c1c(=O)oc1ccccc21 (stereo not given),12
11,Cc1ccc(/C(O)=C2\C(=O)C(=O)N(c3cc(C)on3)C2c2cccc(Br)c2)cc1 (stereo not given),13.8
12,C=CCc1cc(C)ccc1OCC(O)CN1CCN(c2ccccc2)CC1 (stereo not given),17
13,CC1CN(c2oc(COc3ccc(Cl)cc3Cl)nc2C#N)CC(C)O1 (stereo not given),10.3
14,O=c1c(-c2nc3ccccc3o2)c2oc3ccccc3n2c2ccccc12,17.6
15,Cc1[nH]n2c(=O)cc(C(C)(C)C)nc2c1-c1ccccc1,1.56
16,Cc1ccc(C)c2[nH]c(=O)c(CN(CC3CCCO3)S(=O)(=O)c3ccc4c(c3)OCCO4)cc12 (stereo not given),38.6
17,Cc1cccc(-n2ncc3c(N4CCC(C)CC4)ncnc32)c1,13
18,O=C(CN(C(=O)CNC(=O)c1ccco1)c1ccc(Cl)c(Cl)c1)NC1CCCCC1,28.1
19,CC(O)c1c(OCc2ccccc2)ncnc1OCc1ccccc1 (stereo not given),10.7
20,CCOc1ccc2nc(N3CCCN(C(=O)Nc4ccccc4C)CC3)c(C#N)cc2c1,36.3
21,Brc1cccc(-c2n[nH]c(-c3ccccc3)n2)c1,23.8
22,Cc1ccc2c(c1)[nH]c1c(N3CCN(Cc4ccccc4)CC3)ncnc12,39.1
23,COc1ccc(S(=O)(=O)Nc2ccc(S(=O)(=O)N3CCCCC3)cc2)cc1,15

row,Structure (SMILES),IC50 [µM]
1,O=C(Nc1nc(-c2cccs2)cs1)c1ccc(Cl)s1,26.3
2,O=C(Nc1ccc2c(c1)CCC2)C1COc2ccccc2O1 (stereo not given),12.2
3,CCCCCC(=O)Nc1ccccc1N1CCN(c2ccccc2)CC1,20.6
4,COC(=O)c1c(NC(=O)Cc2cccs2)sc2c1CCCC2,8.83
5,Cc1c(C(=O)OCCOc2ccccc2)[nH]c2c1C(=O)CCC2,3.86
6,COc1ccc(-c2nnc(SCc3cc(C)cc(C)c3)o2)cc1,6.77
7,CSc1nc2ccc(NS(=O)(=O)c3ccc(Cl)s3)cc2s1,0.72
8,CCCCn1c(NC(=O)c2ccccc2)c(C#N)c2nc3ccccc3nc21,2.79
9,Cc1ccc(C)c(S(=O)(=O)C(C#N)c2nc3ccccc3nc2N2CCOCC2)c1 (stereo not given),11.6
10,COc1ccccc1-c1cc(C(=O)NCc2ccccc2)no1,17.1
11,CCOC(=O)c1sc(NC(=O)CSc2n[nH]c(-c3ccccc3)n2)c(C#N)c1C,1.69
12,O=S(=O)(Nc1nc2ccccc2s1)c1ccc(Br)s1,3.88
13,Brc1cccc(C2CC(c3ccccc3)n3nnnc3N2)c1 (stereo not given),23.7
14,COc1ccc(C(=O)Nc2nc(-c3cccs3)cs2)cc1,8.14
15,COc1ccccc1N1CCN(C(c2ccccc2Cl)c2nnnn2C(C)(C)C)CC1 (stereo not given),27.6
16,COc1ccccc1N1CCN(Cc2nc(N)nc(Nc3ccc(C)c(Cl)c3)n2)CC1,9.02
17,Cn1c(Oc2ccccc2NCc2cc(Br)ccc2O)cc(=O)n(C)c1=O,4.08
18,Cc1ccc(NC(=O)N2CCC(c3nc4c(nnn4Cc4cccc(Cl)c4)c(=O)[nH]3)CC2)cc1,13.5
19,CCCc1ccc(OCc2ccc(C(=O)N3CCN(c4ccccn4)CC3)o2)c(OC)c1,7.15
20,O=C(Nc1cccc2cccnc12)c1ccc(Br)o1,10.6
21,O=C(c1noc2c1CCc1ccccc1-2)N1CCc2ccccc2C1,6.67
